Assay results pooled from the literature.
SLC7A5: Large neutral amino acids transporter small subunit 1 (SLC7A5, Homo sapiens, UniProt Q01650)
SIRT1: NAD-dependent protein deacetylase sirtuin-1 (SIRT1, Homo sapiens, UniProt Q96EB6)
SPHK2: Sphingosine kinase 2 (SPHK2, Homo sapiens, UniProt Q9NRA0)
XDH: Xanthine dehydrogenase/oxidase (XDH, Bos taurus, UniProt P80457)
Adra1b: Alpha-1B adrenergic receptor (Adra1b, Rattus norvegicus, UniProt P15823)

NC(CNC(=O)c1ccccc1)C(=O)O (centres unmarked)
inhibition (SLC7A5; transporter uptake, inhibitor, radiometric; 200 µM): 4.6%

CCCCCCCCCCCCNC(=S)NCCCC[C@H](NC(=O)OCc1ccccc1)C(=O)N[C@@H](Cc1c[nH]c2ccccc12)C(=O)N[C@@H](CCCCN)C(N)=O
inhibition (SIRT1; enzyme activity, inhibitor; 10 µM): 71%

CCCC=CCOc1ccc(-c2noc([C@@H]3CCCN3C(=N)N)n2)cc1C(F)(F)F
inhibition (SPHK2; enzyme activity, inhibitor, radiometric; 0.3 µM): 28%

CCOCCOCCNC(=S)NCCCC[C@H](NS(C)(=O)=O)C(=O)N[C@H](C)C(=O)N[C@@H](CCCNC(=N)N)C(N)=O
inhibition (SIRT1; enzyme activity, inhibitor; 100 µM): 12%

Oc1ncnc2[nH]ncc12
inhibition (XDH; enzyme activity, inhibitor, absorbance; 25 µg/mL): 97%

N=C(N)N1CCC[C@H]1c1nc(-c2ccc(CCC3CCCCC3)c(C(F)(F)F)c2)no1
inhibition (SPHK2; enzyme activity, inhibitor, radiometric; 0.3 µM): 71%

CC(C)C1CC(=O)c2cc(Cl)cc(Br)c2O1 (centres unmarked)
inhibition (SIRT1; enzyme activity, inhibitor, fluorescence; 200 µM): 2.8%

CS(=O)(=O)Nc1cccc(-c2csc(NC(=O)CSc3nc4nccnc4c(=O)n3CCc3ccccc3)n2)c1
inhibition (SPHK2; enzyme activity, inhibitor; 10 µM): -12%

CNC(=O)c1cc(Oc2ccc(NC(=O)Nc3ccc(Cl)c(C(F)(F)F)c3)cc2)ccn1
inhibition (Platelet-derived growth factor receptor alpha (PDGFRA, Homo sapiens, UniProt P16234); enzyme activity, inhibitor; 10 µM): 95%

CCCCCCCCCCCCCC(=O)NNCCC[C@H](NC(=O)OCc1ccccc1)C(=O)N[C@@H](Cc1c[nH]c2ccccc12)C(=O)NC(C)C
inhibition (SIRT1; enzyme activity, inhibitor; 100 µM): 10%

OCCc1ccc(O)c(O)c1
inhibition (XDH; enzyme activity, inhibitor, absorbance; 200 µg/mL): 12.5%

CCCCCC1CC(=O)c2cc(OC)ccc2O1 (centres unmarked)
inhibition (SIRT1; enzyme activity, inhibitor, fluorescence; 200 µM): 10.3%

CCCCCCCCCCCCNC(=S)NCCCC[C@H](NC(=O)OCc1ccccc1)C(=O)N[C@@H](Cc1c[nH]c2ccccc12)C(=O)N[C@@H](CCNC(=N)N)C(N)=O
inhibition (SIRT1; enzyme activity, inhibitor; 1 µM): 30%

Cc1ccc(S(=O)(=O)n2cc(CCC3CC(=O)c4cc(Cl)cc(Br)c4O3)c3ccccc32)cc1 (centres unmarked)
inhibition (SIRT1; enzyme activity, inhibitor, fluorescence; 200 µM): 23%

N[C@@H](Cc1cccc(C(=O)Oc2ccccc2)c1)C(=O)O
inhibition (SLC7A5; transporter uptake, inhibitor, radiometric; 200 µM): 85%

CCCCCC1CCc2cc(Cl)cc(Br)c2O1 (centres unmarked)
inhibition (SIRT1; enzyme activity, inhibitor, fluorescence; 200 µM): -5.2%

N=C(N)N1CCC[C@H]1c1nc(-c2ccc(CCc3ccc(C(F)(F)F)cc3)c(C(F)(F)F)c2)no1
inhibition (SPHK2; enzyme activity, inhibitor, radiometric; 0.3 µM): 59%

N[C@@H](Cc1ccc(OC(=O)c2ccccc2)cc1)C(=O)O
inhibition (SLC7A5; transporter uptake, inhibitor, radiometric; 200 µM): 49%

O=c1cc(-c2ccccc2)oc2c(Br)cc(Cl)cc12
inhibition (SIRT1; enzyme activity, inhibitor, fluorescence; 200 µM): 3.1%

CCCCCCCCCCCCCC(=O)NCCCC[C@H](NS(C)(=O)=O)C(=O)N[C@H](C)C(=O)N[C@@H](CCCNC(=N)N)C(N)=O
inhibition (SIRT1; enzyme activity, inhibitor; 10 µM): 23%

O=C(c1ccc(F)cc1)N(Cc1ccccc1)C1CCCCC1
inhibition (Adra1b; cell-free assay; 10 µM): 4%

CCCc1ccc(CCc2ccc(-c3noc([C@@H]4CCCN4C(=N)N)n3)cc2C(F)(F)F)cc1
inhibition (SPHK2; enzyme activity, inhibitor, radiometric; 0.3 µM): 65%

O=C(O)c1ccc(O)c(O)c1
inhibition (XDH; enzyme activity, inhibitor, absorbance; 100 µg/mL): 9.5%

O=C(NC1CCC1)[C@H](Cc1c[nH]c2ccccc12)NC(=O)[C@H](CCCCNC(=S)NCc1cc(O)no1)NS(=O)(=O)c1cccc(F)c1
inhibition (SIRT1; enzyme activity, inhibitor; 30 µM): 49%

CCCCCCCCCCCCNC(=S)NCCCC[C@H](NC(=O)OCc1ccccc1)C(=O)N[C@@H](Cc1c[nH]c2ccccc12)C(=O)N[C@@H](CCC(=O)O)C(N)=O
inhibition (SIRT1; enzyme activity, inhibitor; 1 µM): 28%

CSSc1ccccc1C(=O)O
inhibition (Procathepsin L (CTSL, Homo sapiens, UniProt P07711); enzyme activity, inhibitor, fluorescence; 20 µM): 93%

O=C(NC1CCC1)[C@H](Cc1c[nH]c2ccccc12)NC(=O)[C@H](CCCCNC(=S)NCCn1nn[nH]c1=O)NS(=O)(=O)c1cccc(F)c1
inhibition (SIRT1; enzyme activity, inhibitor; 10 µM): 17%

O=C(CO)c1ccc(O)c(O)c1
inhibition (XDH; enzyme activity, inhibitor, absorbance; 100 µg/mL): 20%

CCCCCC1CC(=O)c2cc(C)cc(C)c2O1 (centres unmarked)
inhibition (SIRT1; enzyme activity, inhibitor, fluorescence; 200 µM): 3.2%

N[C@@H](CCCCNC(=O)c1ccccc1)C(=O)O
inhibition (SLC7A5; transporter uptake, inhibitor, radiometric; 200 µM): 38%

O=C1C=C(c2ccc(O)c(O)c2)CO1
inhibition (XDH; enzyme activity, inhibitor, absorbance; 200 µg/mL): 50%

CCCCCC1CC(=O)c2cc(Br)cc(Br)c2O1 (centres unmarked)
inhibition (SIRT1; enzyme activity, inhibitor, fluorescence; 200 µM): 0.6%

[H]/N=C(\N)N1CCC[C@H]1c1nc(-c2ccc(OCC=Cc3ccc(F)cc3)c(C(F)(F)F)c2)no1
inhibition (SPHK2; enzyme activity, inhibitor, radiometric; 0.3 µM): 57%

OCCc1ccc(O)cc1
inhibition (XDH; enzyme activity, inhibitor, absorbance; 100 µg/mL): 7.9%

Ic1cccc2cnccc12
inhibition (Adra1b; ligand displacement, radioligand; 10 µM): 7%

O=C(O)c1ccc(O)cc1
inhibition (XDH; enzyme activity, inhibitor, absorbance; 200 µg/mL): 17.9%

CCCCCCCCCCCCNC(=S)NCCCC[C@H](NC(=O)OCc1ccccc1)C(=O)N[C@@H](C)C(=O)N[C@@H](CCCNC(=N)N)C(N)=O
inhibition (SIRT1; enzyme activity, inhibitor; 1 µM): 61%

CC(C)CCn1c(SCC(=O)Nc2ccccc2C(F)(F)F)nc2nccnc2c1=O
inhibition (SPHK2; enzyme activity, inhibitor; 10 µM): < 20%

O=Cc1c[nH]c2ccccc12
inhibition (XDH; enzyme activity, inhibitor, absorbance; 100 µg/mL): 8.1%

CCCCCCCCCCCCNC(=S)NCCCC[C@H](NC(=O)C1CCCCC1)C(=O)N[C@H](C)C(=O)N[C@@H](CCCNC(=N)N)C(N)=O
inhibition (SIRT1; enzyme activity, inhibitor; 1 µM): 44%

NC(COC(=O)c1ccccc1)C(=O)O (centres unmarked)
inhibition (SLC7A5; transporter uptake, inhibitor, radiometric; 200 µM): 16%

[H]/N=C(\N)N1CCC[C@H]1c1nc(-c2ccc(OCC=Cc3ccc(C(F)(F)F)cc3)c(C(F)(F)F)c2)no1
inhibition (SPHK2; enzyme activity, inhibitor, radiometric; 0.3 µM): 75%

O=C(O)Cc1ccccc1OP(=O)(O)O
inhibition (Signal transducer and activator of transcription 5B, SH2 (STAT5B, Homo sapiens, UniProt P51692); ligand displacement, FP; 100 µM): 39%

N=C(N)N1CCC[C@H]1c1nc(-c2ccc(CCC3CC3)c(C(F)(F)F)c2)no1
inhibition (SPHK2; enzyme activity, inhibitor, radiometric; 0.3 µM): 32%

O=C1CC(CCNC(=S)NCCCC[C@H](NS(=O)(=O)c2cccc(F)c2)C(=O)N[C@@H](Cc2c[nH]c3ccccc23)C(=O)NC2CCC2)=NO1
inhibition (SIRT1; enzyme activity, inhibitor; 10 µM): 22%

[H]/N=C(/N)N1CCC[C@H]1c1nc(-c2ccc(OCCC=CCCC)c(C(F)(F)F)c2)no1
inhibition (SPHK2; enzyme activity, inhibitor, radiometric; 0.3 µM): 56%

CCCC1CC(=O)c2cc(Cl)cc(Br)c2O1 (centres unmarked)
inhibition (SIRT1; enzyme activity, inhibitor, fluorescence; 200 µM): 6.4%
